Laboratory results taken from ChEMBL document CHEMBL4145675, “2-Phenylquinoline S. aureus NorA Efflux Pump Inhibitors: Evaluation of the Importance of Methoxy Group Introduction” (J Med Chem, 2018).

Target: T1, Multidrug export protein MepA (Staphylococcus aureus (strain NCTC 8325)) (UniProt Q2G140)
T1 sequence (whole entry): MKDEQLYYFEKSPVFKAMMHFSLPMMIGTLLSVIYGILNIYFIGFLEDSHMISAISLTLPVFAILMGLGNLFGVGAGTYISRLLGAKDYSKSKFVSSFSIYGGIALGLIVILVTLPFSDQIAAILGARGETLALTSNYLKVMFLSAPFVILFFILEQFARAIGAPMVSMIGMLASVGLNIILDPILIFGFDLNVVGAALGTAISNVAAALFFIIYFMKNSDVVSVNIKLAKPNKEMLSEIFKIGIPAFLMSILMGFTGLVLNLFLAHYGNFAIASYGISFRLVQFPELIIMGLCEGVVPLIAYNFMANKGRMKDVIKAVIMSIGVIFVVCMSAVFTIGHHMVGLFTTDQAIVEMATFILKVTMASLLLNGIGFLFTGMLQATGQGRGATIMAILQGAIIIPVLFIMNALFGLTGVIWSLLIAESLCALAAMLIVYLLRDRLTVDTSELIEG
Experiment: Inhibition of MepA in Staphylococcus aureus SA-K2886 assessed as synergistic potentiation of EtBr-induced antimicrobial activity by measuring […] at 1.56 ug/ml by microdilution method based Checkerboard assay (reference value: 25 ug/ml)
Outline: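 Checkerboard combination of EtBr with compound, using broth microdilution MICs. SA-K2886 (norA-deleted, pALC2073-mepA) and SA-K2885 (norA-deleted, empty pALC2073) were run with 0.05 µg/mL tetracycline in all experiments to induce the xyl/tetO promoter.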

Structure (SMILES): CCCOc1ccc(-c2cc(OCCN3CCCCC3)c3cc(OC)ccc3n2)cc1
- MIC: < 1.56 µg/mL
